Values after ≈ are worked out from the molar mass of the structure shown. Active and inactive are the calls of the source. The rule behind the calls is not given here.
How the values were obtained:
Trichoderma koningii [1] = experiment: Antifungal activity against Trichoderma koningii; format: functional
Trichoderma koningii [2] = experiment: Antifungal activity against Trichoderma koningii assessed as radial growth at 5% after 48 hrs by poison food technique of Flack relative to control; format: functional
Procedure, shortened: (§1)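 Acetone stock added to molten sterilized PDA to final 0.5–7%, plated in 90 mm dishes with compound-free plates as control. Each plate was inoculated with a 9 mm disc from a 4-day-old culture, incubated at 25 ± 1 °C, and colony diameter measured at 24 h intervals. % inhibition = (control − treatment)/control × 100; three replicates averaged.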

Trichoderma koningii [3] = experiment: Antifungal activity against Trichoderma koningii assessed as radial growth at 0.5% after 72 hrs by poison food technique of Flack relative to control; format: functional; procedure, shortened: as §1
Aspergillus niger [4] = experiment: Antifungal activity against Aspergillus niger assessed as radial growth at 3% after 48 hrs by poison food technique of Flack relative to control; format: functional
Trichoderma koningii [5] = experiment: Antifungal activity against Trichoderma koningii assessed as radial growth at 3% after 24 hrs by poison food technique of Flack relative to control; format: functional; procedure, shortened: as §1
Trichoderma koningii [6] = experiment: Antifungal activity against Trichoderma koningii assessed as radial growth at 7% after 48 hrs by poison food technique of Flack relative to control; format: functional; procedure, shortened: as §1
Trichoderma koningii [7] = experiment: Antifungal activity against Trichoderma koningii assessed as radial growth at 5% after 72 hrs by poison food technique of Flack relative to control; format: functional; procedure, shortened: as §1
Trichoderma hamatum [8] = experiment: Antifungal activity against Trichoderma hamatum assessed as radial growth at 3% after 24 hrs by poison food technique of Flack relative to control; format: functional
Aspergillus niger [9] = experiment: Antifungal activity against Aspergillus niger assessed as radial growth at 7% after 24 hrs by poison food technique of Flack relative to control; format: functional
Trichoderma hamatum [10] = experiment: Antifungal activity against Trichoderma hamatum assessed as radial growth at 0.5% after 72 hrs by poison food technique of Flack relative to control; format: functional
Trichoderma hamatum [11] = experiment: Antifungal activity against Trichoderma hamatum assessed as radial growth at 3% after 72 hrs by poison food technique of Flack relative to control; format: functional
Trichoderma hamatum [12] = experiment: Antifungal activity against Trichoderma hamatum assessed as radial growth at 0.5% after 48 hrs by poison food technique of Flack relative to control; format: functional
Trichoderma koningii [13] = experiment: Antifungal activity against Trichoderma koningii assessed as radial growth at 3% after 48 hrs by poison food technique of Flack relative to control; format: functional; procedure, shortened: as §1
Trichoderma hamatum [14] = experiment: Antifungal activity against Trichoderma hamatum assessed as radial growth at 1% after 72 hrs by poison food technique of Flack relative to control; format: functional
Trichoderma hamatum [15] = experiment: Antifungal activity against Trichoderma hamatum assessed as radial growth at 5% after 48 hrs by poison food technique of Flack relative to control; format: functional; procedure, shortened: as §1
Trichoderma hamatum [16] = experiment: Antifungal activity against Trichoderma hamatum; format: functional
Trichoderma hamatum [17] = experiment: Antifungal activity against Trichoderma hamatum assessed as radial growth at 7% after 72 hrs by poison food technique of Flack relative to control; format: functional; procedure, shortened: as §1
Aspergillus niger [18] = experiment: Antifungal activity against Aspergillus niger assessed as radial growth at 3% after 24 hrs by poison food technique of Flack relative to control; format: functional
Aspergillus niger [19] = experiment: Antifungal activity against Aspergillus niger assessed as radial growth at 1% after 24 hrs by poison food technique of Flack relative to control; format: functional
Trichoderma koningii [20] = experiment: Antifungal activity against Trichoderma koningii assessed as radial growth at 7% after 72 hrs by poison food technique of Flack relative to control; format: functional; procedure, shortened: as §1
Aspergillus niger [21] = experiment: Antifungal activity against Aspergillus niger assessed as radial growth at 5% after 48 hrs by poison food technique of Flack relative to control; format: functional
Trichoderma hamatum [22] = experiment: Antifungal activity against Trichoderma hamatum assessed as radial growth at 0.5% after 24 hrs by poison food technique of Flack relative to control; format: functional
Aspergillus niger [23] = experiment: Antifungal activity against Aspergillus niger assessed as radial growth at 5% after 24 hrs by poison food technique of Flack relative to control; format: functional
Trichoderma hamatum [24] = experiment: Antifungal activity against Trichoderma hamatum assessed as radial growth at 7% after 24 hrs by poison food technique of Flack relative to control; format: functional; procedure, shortened: as §1
Aspergillus niger [25] = experiment: Antifungal activity against Aspergillus niger assessed as radial growth at 3% after 72 hrs by poison food technique of Flack relative to control; format: functional
Trichoderma hamatum [26] = experiment: Antifungal activity against Trichoderma hamatum assessed as radial growth at 1% after 48 hrs by poison food technique of Flack relative to control; format: functional
Trichoderma hamatum [27] = experiment: Antifungal activity against Trichoderma hamatum assessed as radial growth at 5% after 24 hrs by poison food technique of Flack relative to control; format: functional; procedure, shortened: as §1
Trichoderma hamatum [28] = experiment: Antifungal activity against Trichoderma hamatum assessed as radial growth at 7% after 24 hrs by poison food technique of Flack; format: functional, organism-based
Procedure, shortened: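 Poisoned-food method: acetone stock mixed into molten sterilized potato dextrose agar to final 0.5, 1, 3, 5 or 7%, poured into 90 mm plates. Plates were inoculated with a 9 mm mycelial disc from a 4-day-old pure culture and incubated at 25 ± 1 °C. Colony diameter (mm) was read every 24 h; mean of three replicates.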

Aspergillus niger [29] = experiment: Antifungal activity against Aspergillus niger assessed as radial growth at 1% after 48 hrs by poison food technique of Flack relative to control; format: functional
Aspergillus niger [30] = experiment: Antifungal activity against Aspergillus niger assessed as radial growth at 0.5% after 72 hrs by poison food technique of Flack relative to control; format: functional
Trichoderma koningii [31] = experiment: Antifungal activity against Trichoderma koningii assessed as radial growth at 0.5% after 24 hrs by poison food technique of Flack relative to control; format: functional; procedure, shortened: as §1
Aspergillus niger [32] = experiment: Antifungal activity against Aspergillus niger assessed as radial growth at 0.5% after 24 hrs by poison food technique of Flack relative to control; format: functional
Aspergillus niger [33] = experiment: Antifungal activity against Aspergillus niger assessed as radial growth at 7% after 48 hrs by poison food technique of Flack relative to control; format: functional
Trichoderma hamatum [34] = experiment: Antifungal activity against Trichoderma hamatum assessed as radial growth at 3% after 48 hrs by poison food technique of Flack relative to control; format: functional
Trichoderma koningii [35] = experiment: Antifungal activity against Trichoderma koningii assessed as radial growth at 1% after 48 hrs by poison food technique of Flack relative to control; format: functional; procedure, shortened: as §1
Aspergillus niger [36] = experiment: Antifungal activity against Aspergillus niger assessed as radial growth at 7% after 72 hrs by poison food technique of Flack relative to control; format: functional
Aspergillus niger [37] = experiment: Antifungal activity against Aspergillus niger assessed as radial growth at 5% after 72 hrs by poison food technique of Flack relative to control; format: functional
Aspergillus niger [38] = experiment: Antifungal activity against Aspergillus niger assessed as radial growth at 0.5% after 48 hrs by poison food technique of Flack relative to control; format: functional
Trichoderma koningii [39] = experiment: Antifungal activity against Trichoderma koningii assessed as radial growth at 5% after 24 hrs by poison food technique of Flack relative to control; format: functional; procedure, shortened: as §1
Trichoderma koningii [40] = experiment: Antifungal activity against Trichoderma koningii assessed as radial growth at 3% after 72 hrs by poison food technique of Flack relative to control; format: functional; procedure, shortened: as §1
Aspergillus niger [41] = experiment: Antifungal activity against Aspergillus niger; format: functional
Trichoderma koningii [42] = experiment: Antifungal activity against Trichoderma koningii assessed as radial growth at 1% after 72 hrs by poison food technique of Flack relative to control; format: functional; procedure, shortened: as §1
Trichoderma koningii [43] = experiment: Antifungal activity against Trichoderma koningii assessed as radial growth at 1% after 24 hrs by poison food technique of Flack relative to control; format: functional; procedure, shortened: as §1
Trichoderma hamatum [44] = experiment: Antifungal activity against Trichoderma hamatum assessed as radial growth at 1% after 24 hrs by poison food technique of Flack relative to control; format: functional
Aspergillus niger [45] = experiment: Antifungal activity against Aspergillus niger assessed as radial growth at 1% after 72 hrs by poison food technique of Flack relative to control; format: functional

## CCOC(=O)C1=C(C)NC(=S)NC1c1ccccc1 (stereo not given)
Trichoderma koningii [1]
  MIC: 0.025 µg/mL (≈ 0.0905 µM)
Trichoderma koningii [2]
  inhibition (INH): 87.34%
Trichoderma koningii [3]
  inhibition (INH): 0%
Aspergillus niger [4]
  inhibition (INH): 47.81%
Trichoderma koningii [5]
  inhibition (INH): 56.03%
Trichoderma koningii [6]
  inhibition (INH): 90.96%
Trichoderma koningii [7]
  inhibition (INH): 79.82%
Trichoderma hamatum [8]
  inhibition (INH): 67.13%
Aspergillus niger [9]
  inhibition (INH): 100%
Trichoderma hamatum [10]
  inhibition (INH): 0%
Trichoderma hamatum [11]
  inhibition (INH): 37.65%
Trichoderma hamatum [12]
  inhibition (INH): 8.81%
Trichoderma koningii [13]
  inhibition (INH): 68.08%
Trichoderma hamatum [14]
  inhibition (INH): 0%
Trichoderma hamatum [15]
  inhibition (INH): 93%
Trichoderma hamatum [16]
  MIC: 0.025 µg/mL (≈ 0.0905 µM)
Trichoderma hamatum [17]
  inhibition (INH): 95.98%
Aspergillus niger [18]
  inhibition (INH): 33.33%
Aspergillus niger [19]
  inhibition (INH): 0%
Trichoderma koningii [20]
  inhibition (INH): 84.42%
Aspergillus niger [21]
  inhibition (INH): 54.54%
Trichoderma hamatum [22]
  inhibition (INH): 17.13%
Aspergillus niger [23]
  inhibition (INH): 33.33%
Trichoderma hamatum [24]
  inhibition (INH): 100%
Aspergillus niger [25]
  inhibition (INH): 36.36%
Trichoderma hamatum [26]
  inhibition (INH): 18.65%
Trichoderma hamatum [27]
  inhibition (INH): 89.18%
Trichoderma hamatum [28]
  Activity: Active
Aspergillus niger [29]
  inhibition (INH): 0%
Aspergillus niger [30]
  inhibition (INH): 0%
Trichoderma koningii [31]
  inhibition (INH): 0%
Aspergillus niger [32]
  inhibition (INH): 0%
Aspergillus niger [33]
  inhibition (INH): 100%
Trichoderma hamatum [34]
  inhibition (INH): 67.62%
Trichoderma koningii [35]
  inhibition (INH): 0%
Aspergillus niger [36]
  inhibition (INH): 100%
Aspergillus niger [37]
  inhibition (INH): 55.63%
Aspergillus niger [38]
  inhibition (INH): 0%
Trichoderma koningii [39]
  inhibition (INH): 89.2%
Trichoderma koningii [40]
  inhibition (INH): 62.71%
Aspergillus niger [41]
  MIC: 0.35 µg/mL (≈ 1.27 µM)
Trichoderma koningii [42]
  inhibition (INH): 0%
Trichoderma koningii [43]
  inhibition (INH): 0%
Trichoderma hamatum [44]
  inhibition (INH): 47.78%
Aspergillus niger [45]
  inhibition (INH): 0%

## CCOC(=O)C1=C(C)NC(=O)NC1c1ccccc1O (stereo not given)
Trichoderma koningii [1]
  MIC: 0.025 µg/mL (≈ 0.0905 µM)
Trichoderma koningii [2]
  inhibition (INH): 70.83%
Trichoderma koningii [3]
  inhibition (INH): 0%
Aspergillus niger [4]
  inhibition (INH): 64.58%
Trichoderma koningii [5]
  inhibition (INH): 50.72%
Trichoderma koningii [6]
  inhibition (INH): 100%
Trichoderma koningii [7]
  inhibition (INH): 55.7%
Trichoderma hamatum [8]
  inhibition (INH): 63.84%
Aspergillus niger [9]
  inhibition (INH): 100%
Trichoderma hamatum [10]
  inhibition (INH): 0%
Trichoderma hamatum [11]
  inhibition (INH): 59.1%
Trichoderma hamatum [12]
  inhibition (INH): 0%
Trichoderma koningii [13]
  inhibition (INH): 38.81%
Trichoderma hamatum [14]
  inhibition (INH): 15.84%
Trichoderma hamatum [15]
  inhibition (INH): 94.23%
Trichoderma hamatum [16]
  MIC: 0.025 µg/mL (≈ 0.0905 µM)
Trichoderma hamatum [17]
  inhibition (INH): 96.78%
Aspergillus niger [18]
  inhibition (INH): 37.6%
Aspergillus niger [19]
  inhibition (INH): 0%
Trichoderma koningii [20]
  inhibition (INH): 97.31%
Aspergillus niger [21]
  inhibition (INH): 65.66%
Trichoderma hamatum [22]
  inhibition (INH): 0%
Aspergillus niger [23]
  inhibition (INH): 40%
Trichoderma hamatum [24]
  inhibition (INH): 100%
Aspergillus niger [25]
  inhibition (INH): 60.71%
Trichoderma hamatum [26]
  inhibition (INH): 22.44%
Trichoderma hamatum [27]
  inhibition (INH): 89.47%
Trichoderma hamatum [28]
  Activity: Active
Aspergillus niger [29]
  inhibition (INH): 17.75%
Aspergillus niger [30]
  inhibition (INH): 33.35%
Trichoderma koningii [31]
  inhibition (INH): 0%
Aspergillus niger [32]
  inhibition (INH): 0%
Aspergillus niger [33]
  inhibition (INH): 100%
Trichoderma hamatum [34]
  inhibition (INH): 68.75%
Trichoderma koningii [35]
  inhibition (INH): 5.2%
Aspergillus niger [36]
  inhibition (INH): 92.85%
Aspergillus niger [37]
  inhibition (INH): 66.07%
Aspergillus niger [38]
  inhibition (INH): 34.75%
Trichoderma koningii [39]
  inhibition (INH): 79.71%
Trichoderma koningii [40]
  inhibition (INH): 25.16%
Aspergillus niger [41]
  MIC: 0.025 µg/mL (≈ 0.0905 µM)
Trichoderma koningii [42]
  inhibition (INH): 0.67%
Trichoderma koningii [43]
  inhibition (INH): 0%
Trichoderma hamatum [44]
  inhibition (INH): 21.05%
Aspergillus niger [45]
  inhibition (INH): 16.07%

Source: ChEMBL document CHEMBL1152173, “Synthesis and in vitro evaluation of the antifungal activities of dihydropyrimidinones” (2008)
